Common to all, as to type: functional, cell-based
In test [1] the test system is LoVo. Kind of test: Cytotoxicity against human wild type LoVo cells after 48 hrs by MTS assay. The essentials:
(§1)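 LoVo WT human colon adenocarcinoma cells grown in D-MEM F12 with 10% FBS, penicillin/streptomycin, 37 °C, 5% CO2. Seeded 1 × 10^4 cells/well, medium replaced after 1 day with exposure medium containing test agents (0.1–300 µM; DMSO 0.3% or less). After 1–3 day exposure, MTS/PMS added for 2 h at 37 °C; formazan absorbance read at 490 nm. Viability expressed relative to DMSO-only controls.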
Background: Tetrazolium dyes change colour on reduction, which living cells bring about.

Test [2] relates to LoVo. Kind of test: Cytotoxicity against human wild type LoVo cells after 24 hrs by MTS assay. The essentials: as §1
Test [3] concerns LoVo. Kind of test: Induction of apoptosis in human wild type LoVo cells assessed as increase in hyplodiploid cells after 24 hrs by flow cytometry. The procedure, abridged:
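Apoptosis measured in LoVo WT cells after 24 h exposure as the percentage of hypodiploid cells (loss of fragmented DNA), determined by flow cytometry.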
Background: A flow cytometer gives signals particle by particle.

Test [4] concerns LoVo. Kind of test: Cytotoxicity against human wild type LoVo cells at 100 uM after 24 hrs by MTS assay. The essentials:
as §1

Active and inactive are the calls of the source. The calls are words filed in the database; no cut-off is given here.

Broadly, the IC50 is the concentration that gives 50% inhibition. A low value points to greater potency in that assay. Consider `CC1(C)CCc2c(ccc3cc(O)ccc23)O1`, for which the IC50 in the test with LoVo [1] stood at 27.4 µM; with LoVo [2] it was 34.5 µM. Also, the result in the test on LoVo [3] was Active.

`CC1(C)CCc2cc(CCO)ccc2O1`: the result in the test on LoVo [4] was inactive.

Turning to `CC1(C)CCc2c(ccc3c4c(ccc23)OC(C)(C)CC4)O1`, the results for the IC50 in the test on LoVo [1] and in the test on LoVo [2] were 395 µM and 258 µM, respectively. Besides, in the test on LoVo [3], the result was inactive.

As for `Oc1ccc2cc(O)ccc2c1`, the outcome in the test on LoVo [3] was inactive.
